Non-standard residues stand in square brackets, D forms with d. Residues, ends and D or L forms follow the SMILES beside them. *: point of attachment. Hyp = O=C(O)[C@@H]1C[C@@H](O)CN1; Tic = O=C(O)[C@@H]1Cc2ccccc2CN1; Octanoyl = CCCCCCCC(=O)*; tBu = CC(C)(C)*
What was measured:
[1] = target: T1, Replicase polyprotein 1ab (Severe acute respiratory syndrome coronavirus 2, UniProt P0DTD1); assay: Inhibition of C-terminal His6-tagged recombinant SARS-CoV-2 MPro transfected in Escherichia coli BL21 (DE3) using Dabcyl-KTSAVLQSGFRKM-E(Edans)-NH2 as substrate preincubated for 15 mins followed by substrate addition measured after 30 mins by FRET assay
Summary of the method: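 Recombinant Mpro (20 nM final) was preincubated 15 min at room temperature with compound.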

[2] = target: T1, Replicase polyprotein 1ab; assay: Binding affinity to C-terminal His6-tagged recombinant SARS-CoV-2 MPro transfected in Escherichia coli BL21 (DE3) assessed as dissociation constant by Cheng-Prusoff equation analysis
[3] = Cytotoxicity against HELF cells assessed as change in cell morphology; format: toxicity, cell-based; settings: human
SARS-CoV-2 [4] = assay: Antiviral activity against SARS-CoV-2 RG2674 infected in African green monkey Vero cells assessed as reduction in virus-induced cytopathic effect incubated for 5 days by microscopic analysis; format: functional, organism-based; settings: Severe acute respiratory syndrome coronavirus 2, RG2674, Vero, 120 h
SARS-CoV-2 [5] = assay: Antiviral activity against SARS-CoV-2 NVDBB-2220 infected in African green monkey Vero cells assessed as reduction in virus-induced cytopathic effect incubated for 5 days by microscopic analysis; format: functional, organism-based; settings: Severe acute respiratory syndrome coronavirus 2, NVDBB-2220, Vero, 120 h
[6] = Cytotoxicity against African green monkey Vero cells assessed as change in cell morphology by microscopic analysis; format: toxicity, cell-based; settings: chlorocebus sabaeus
Summary of the method: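 Vero CCL81 cells were run in parallel with the antiviral assay in DMEM 2% FCS for 5 days at 37 °C. The value is the minimum concentration causing a microscopically detectable change in cell morphology.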

Vero = assay: Cytotoxicity against African green monkey Vero cells assessed as reduction in cell growth by Coulter counter analysis; format: toxicity, cell-based; settings: chlorocebus sabaeus
Summary of the method: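 Mock-infected Vero CCL81 cultures were treated with the compound dilution series in DMEM 2% FCS for 5 days at 37 °C.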

SARS-CoV-2 [7] = assay: Antiviral activity against SARS-CoV-2 UC-1074 infected in African green monkey Vero cells assessed as reduction in virus-induced cytopathic effect incubated for 5 days by microscopic analysis; format: functional, organism-based; settings: Severe acute respiratory syndrome coronavirus 2, UC-1074, Vero, 120 h
[8] = Tmax in C57BL6 mouse at 1.25 mg/kg, INH; format: ADME, organism-based; settings: in vivo, inhaled_or_intranasal
Summary of the method: (§1)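 Male C57BL6 mice, 6–8 weeks, 3 per group, single intranasal dose (0.5 mg/kg at 1.0 mg/mL; 1.25 mg/kg at 2.5 mg/mL) or oral dose (10 mg/kg at 1.0 mg/mL; 25 mg/kg at 2.5 mg/mL). Blood collected at 0.25, 1, 2, 4, 8 and 24 h. Cmax, Tmax and AUCt/dose were taken from plasma concentrations, given with SD.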

[9] = Cmax in C57BL6 mouse at 0.5 mg/kg, INH measured for 0.25 to 24 hrs; format: ADME, organism-based; design: time lower 0.25 hrs, dose 0.5 mg/kg, time upper 24 hrs, route inh; settings: in vivo, inhaled_or_intranasal; summary of the method: as §1
[10] = AUCt/dose in C57BL6 mouse at 0.5 mg/kg, INH measured for 0.25 to 24 hrs; format: ADME, organism-based; settings: in vivo, inhaled_or_intranasal, time 0.25-24 hrs; summary of the method: as §1
[11] = Cmax in C57BL6 mouse at 25 mg/kg, po; format: ADME, organism-based; design: dose 25 mg/kg, route po; settings: in vivo; summary of the method: as §1
Human betaherpesvirus 5 [12] = assay: Antiviral activity against HCMV Davis infected in HELF cells assessed as reduction in viral replication; format: functional, organism-based; settings: Human betaherpesvirus 5, Davis
[13] = Tmax in C57BL6 mouse at 0.5 mg/kg, INH; format: ADME, organism-based; settings: in vivo, inhaled_or_intranasal; summary of the method: as §1
[14] = target: T1, Replicase polyprotein 1ab; assay: Binding affinity to C-terminal His6-tagged recombinant SARS-CoV-2 MPro expressed in Escherichia coli BL21 (DE3) assessed as dissociation constant by ITC assay
Summary of the method: (§2)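 E. coli BL21(DE3) Mpro, made untagged by 3C cleavage and SEC, was dialysed into 25 mM Tris-HCl pH 7.6, 20 mM NaCl, 1 mM TCEP. 20–25 µM protein in the cell was titrated with 160–250 µM compound at 28 °C, 0.5% DMSO on both sides, 2.5 µL injections every 180 s. One-site fit with stoichiometry fixed at 1 gave ΔH, ΔS and KD.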

[15] = target: Replicase polyprotein 1ab (Severe acute respiratory syndrome coronavirus 2) (UniProt P0DTD1); assay: Binding affinity to C-terminal His6-tagged recombinant SARS-CoV-2 MPro expressed in Escherichia coli BL21 (DE3) assessed as change in gibbs free energy by ITC assay
[16] = target: Replicase polyprotein 1ab (Severe acute respiratory syndrome coronavirus 2) (UniProt P0DTD1); assay: Binding affinity to C-terminal His6-tagged recombinant SARS-CoV-2 MPro expressed in Escherichia coli BL21 (DE3) assessed as change in entropy by ITC assay; summary of the method: as §2
[17] = Selectivity index, ratio of EC50 for antiviral activity against SARS-CoV-2 RG2674 infected in African green monkey Vero cells to EC50 for antiviral activity against SARS-CoV-2 UC-1074 infected in African green monkey Vero cells; format: toxicity
[18] = AUCt/dose in C57BL6 mouse at 25 mg/kg, po; format: ADME, organism-based; settings: in vivo; summary of the method: as §1
[19] = Selectivity index, ratio of EC50 for antiviral activity against SARS-CoV-2 RG2674 infected in African green monkey Vero cells to EC50 for antiviral activity against SARS-CoV-2 NVDBB-2220 infected in African green monkey Vero cells; format: toxicity
[20] = Tmax in C57BL6 mouse at 10 mg/kg, po; format: ADME, organism-based; settings: in vivo; summary of the method: as §1
Human alphaherpesvirus 3 [21] = assay: Antiviral activity against thymidine kinase positive VZV OKA infected in HELF cells assessed as reduction in viral replication; format: functional, organism-based; settings: Human alphaherpesvirus 3, OKA
[22] = AUCt/dose in C57BL6 mouse at 1.25 mg/kg, INH; format: ADME, organism-based; settings: in vivo, inhaled_or_intranasal; summary of the method: as §1
[23] = Tmax in C57BL6 mouse at 25 mg/kg, po; format: ADME, organism-based; settings: in vivo; summary of the method: as §1
Human alphaherpesvirus 3 [24] = assay: Antiviral activity against thymidine kinase deficient VZV 07-1 infected in HELF cells assessed as reduction in viral replication; format: functional, organism-based; settings: Human alphaherpesvirus 3, 07-1, HELF
[25] = target: Replicase polyprotein 1ab (Severe acute respiratory syndrome coronavirus 2) (UniProt P0DTD1); assay: Binding affinity to C-terminal His6-tagged recombinant SARS-CoV-2 MPro expressed in Escherichia coli BL21 (DE3) assessed as change in enthalpy by ITC assay; summary of the method: as §2
[26] = Cmax in C57BL6 mouse at 1.25 mg/kg, INH; format: ADME, organism-based; design: dose 1.25 mg/kg, route inh; settings: in vivo, inhaled_or_intranasal; summary of the method: as §1
[27] = AUCt/dose in C57BL6 mouse at 10 mg/kg, po; format: ADME, organism-based; settings: in vivo; summary of the method: as §1
[28] = Cmax in C57BL6 mouse at 10 mg/kg, po; format: ADME, organism-based; design: dose 10 mg/kg, route po; settings: in vivo; summary of the method: as §1
Human betaherpesvirus 5 [29] = assay: Antiviral activity against HCMV AD-169 infected in HELF cells assessed as reduction in viral replication; format: functional, organism-based; settings: Human betaherpesvirus 5, AD-169, HELF

## CC(C)C[C@@H](C=O)NC(=O)[C@H](Cc1ccccc1)NC(=O)[C@@H]1Cc2ccccc2CN1 (H-[Tic]-Phe-Leu-aldehyde)
[1]
  IC50: > 425 µM
[2]
  Kd: > 213 µM

## CC(=O)NCC(=O)N[C@@H](Cc1c[nH]cn1)C(=O)N[C@H](C=O)Cc1ccc(O)cc1 (Ac-Gly-His-Tyr-aldehyde)
[1]
  IC50: > 425 µM
[2]
  Kd: > 213 µM

## CC(=O)NCC(=O)N[C@@H](Cc1c[nH]cn1)C(=O)N[C@H](C=O)Cc1c[nH]cn1 (Ac-Gly-His-His-aldehyde)
[1]
  IC50: > 213 µM
[2]
  Kd: > 107 µM

## Nc1nc2c(ncn2COCCO)c(=O)[nH]1 [ACYCLOVIR]
[3]
  MCC: > 444 µM

## CCC(CC)COC(=O)[C@H](C)N[P@](=O)(OC[C@H]1O[C@@](C#N)(c2ccc3c(N)ncnn23)[C@H](O)[C@@H]1O)Oc1ccccc1
SARS-CoV-2 [4]
  EC50: 1.3 µM
SARS-CoV-2 [5]
  EC50: 0.2 µM
[6]
  MCC: 80 µM
Vero
  CC50: 70.6 µM
SARS-CoV-2 [7]
  EC50: 0.89 µM

## CCCCCCCC(=O)NCC(=O)N[C@@H](Cc1ccccc1)C(=O)N[C@H](C=O)Cc1c[nH]cn1 (Octanoyl-Gly-Phe-His-aldehyde)
[8]
  Tmax: 15 min
SARS-CoV-2 [4]
  EC50: 39.9 µM
SARS-CoV-2 [5]
  EC50: 5.2 µM
[9]
  Cmax: 177.97 ng/mL
[10]
  AUCt/dose: 188.05 kg·ng·h/mL/mg
[11]
  Cmax: 33.7 ng/mL
[6]
  MCC: ≥ 100 µM
Human betaherpesvirus 5 [12]
  EC50: > 100 µM
[1]
  IC50: 2.37 µM
[13]
  Tmax: 15 min
Vero
  CC50: > 100 µM
[14]
  Kd: 0.425 µM
[15]
  deltaG: -8.8 kcal/mol
[16]
  -TdeltaS: 7.6 kcal/mol
[2]
  Kd: 1.19 µM
SARS-CoV-2 [7]
  EC50: 5 µM
[17]
  Ratio EC50: 8
[18]
  AUCt/dose: 2 kg·ng·h/mL/mg
[19]
  Ratio EC50: 8
[20]
  Tmax: 45 min
Human alphaherpesvirus 3 [21]
  EC50: > 100 µM
[22]
  AUCt/dose: 150.62 kg·ng·h/mL/mg
[23]
  Tmax: 30 min
Human alphaherpesvirus 3 [24]
  EC50: > 100 µM
[25]
  deltaH: -16.4 kcal/mol
[26]
  Cmax: 325.95 ng/mL
[27]
  AUCt/dose: 3.07 kg·ng·h/mL/mg
[28]
  Cmax: 22.72 ng/mg
[3]
  MCC: > 100 µM
Human betaherpesvirus 5 [29]
  EC50: > 20 µM

## CC(C)(C)O[C@H]1CN[C@H](C(=O)N[C@@H](Cc2c[nH]cn2)C(=O)N[C@H](C=O)Cc2c[nH]cn2)C1 (H-[Hyp](tBu)-His-His-aldehyde)
[1]
  IC50: > 170 µM
[2]
  Kd: > 85 µM
